ChEMBL document CHEMBL1158764, “Cytotoxic sesquiterpene lactones from Eupatorium kiirunense, a coastal plant of Taiwan” (2005)
Values after ≈ are worked out from the molar mass of the structure shown.

What was measured:
Type in all cases: functional
Conditions in all cases: read-out: ED50 (the source's name)
[1] = system: HeLa; assay: Cytotoxicity against human HeLa cells by methylene blue staining method
In short: (§1)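 Tumor cells cultured in RPMI-1640 medium and exposed to test sample for 72 h. Growth inhibition read by methylene blue staining (absorbance). ED50 taken as the concentration giving 50% reduction of absorbance relative to untreated cells.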

[2] = system: KB; assay: Cytotoxicity against human KB cells by methylene blue staining method; in short: as §1
[3] = Cytotoxicity against human HEPA 59T/VGH cells by methylene blue staining method; in short: as §1

SMILES | EC50 [1] [µg/mL] | EC50 [2] [µg/mL] | EC50 [3] [µg/mL]
C=C1C(=O)O[C@@H]2/C=C(\C)C(=O)/C=C/[C@](C)(O)C[C@@H](OC(=O)/C(C)=C/C)[C@@H]12 [EUPAHELIANGOLIDE A] | 3.3 (≈ 9.16 µM) | 3.5 (≈ 9.71 µM) | 3.5 (≈ 9.71 µM)
C=C1C(=O)O[C@H]2/C=C(\C)[C@]3(O)CC[C@](C)(C[C@@H](OC(=O)/C(C)=C/C)[C@@H]12)O3 [EUPAKIRUNSIN D] | 5.8 (≈ 16 µM) | 4.8 (≈ 13.2 µM) | 5 (≈ 13.8 µM)
C=C1C(=O)O[C@H]2[C@H]1[C@H](OC(=O)/C(C)=C/C)C[C@H](C)[C@H](O)CC(=O)[C@]1(C)O[C@H]21 [EUPAKIRUNSIN C] | 7.1 (≈ 18.8 µM) | 8.1 (≈ 21.4 µM) | 8.6 (≈ 22.7 µM)
COc1cccc2c1C(=O)c1c(O)c3c(c(O)c1C2=O)C[C@@](O)(C(=O)CO)C[C@@H]3O[C@H]1C[C@H](N)[C@H](O)[C@H](C)O1 [DOXORUBICIN] | 0.14 (≈ 0.258 µM) | 0.15 (≈ 0.276 µM) | 0.19 (≈ 0.35 µM)
C=C1C(=O)O[C@H]2/C=C(/COC(C)=O)[C@@H](O)C[C@H]3O[C@@]3(C)C[C@@H](OC(=O)/C(C)=C/C)[C@@H]12 | 7.5 (≈ 17.8 µM) | 4.3 (≈ 10.2 µM) | 7 (≈ 16.6 µM)
C=C1C(=O)O[C@H]2/C=C(\C)C(=O)[C@@H]3O[C@H]3[C@](C)(O)C[C@@H](OC(=O)/C(C)=C/C)[C@@H]12 [EUPAKIRUNSIN E] | > 20 | > 20 | > 20
C=C1C(=O)O[C@H]2[C@H]1[C@H](OC(=O)/C(C)=C/C)CC(=C)[C@H](O)[C@@H]1O[C@@H]1[C@]1(C)O[C@H]21 [EUPAKIRUNSIN A] | 8.9 (≈ 23.6 µM) | 5.5 (≈ 14.6 µM) | 4.4 (≈ 11.7 µM)
C=C1C(=O)O[C@H]2/C=C(/C)[C@H](O)C[C@H]3O[C@@]3(C)C[C@@H](OC(=O)/C(C)=C/C)[C@@H]12 | 3.1 (≈ 8.55 µM) | 3.2 (≈ 8.83 µM) | 4.4 (≈ 12.1 µM)
C=C1C(=O)O[C@H]2/C=C(/C)[C@@H](O)C[C@H]3O[C@@]3(C)C[C@@H](OC(=O)/C(C)=C/C)[C@@H]12 [HELIANGIN] | 4.4 (≈ 12.1 µM) | 1.8 (≈ 4.97 µM) | 2 (≈ 5.52 µM)
C=C1C(=O)O[C@H]2/C=C(\C)[C@H](O)/C=C\[C@](C)(O)C[C@@H](OC(=O)/C(C)=C/C)[C@@H]12 [EUPAKIRUNSIN B] | > 20 | > 20 | > 20
